Reference: paper PMC5299595 (Fitoterapia, 2016)
“Also recorded” adds a separate entry of the source. Counter-ions that a name gives are not always drawn. Like-named read-outs stand apart in the source and are kept apart here.

Columns and labels:
[1] = target: nicAchRs; assay: [3H]-epibatidine competition binding in rat cortical membranes; settings: read-out: Ki, [3H]-epibatidine binding
[2] = test system: mice; settings: cited from earlier work
[3] = PubChem data; cited from earlier work
[4] = test system: rabbits; settings: intravenous; cited from earlier work
[5] = target: T1, DAT (Rattus norvegicus, UniProt P23977); assay: [3H]-GBR12935 competition binding in rat striatal membranes; settings: read-out: Ki, [3H]-GBR12935 binding
In short: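 Striatal tissue homogenised in 120 mM NaCl/50 mM Tris-HCl (pH 7.4), spun at 25,000 × g for 20 min at 4°C, then washed thrice in the same buffer plus 0.01% FBS. Membranes (1 mg/ml final) preincubated 15 min with test compound (final 1.0 mM – 0.1 nM; DMSO <0.1%). 1 nM [3H]-GBR12935 then added for 1 h at room temperature. GF/B filtration and scintillation counting; non-specific binding defined with 10 μM GBR12909.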

[6] = target: α4β2-nicAchR (Rattus norvegicus, UniProt P09483+P12390); assay: [3H]-cytisine competition binding in rat cortical membranes; settings: read-out: Ki, [3H]-cytisine binding (α4β2-nicAchR)
[7] = test system: rat striatal slices preloaded with [3H]-DA; assay: Fractional [3H] release from [3H]-DA preloaded superfused rat striatal slices; format: cell-based
In short: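 Rat coronal striatal slices (500 μm, 6–8 mg) equilibrated 30 min at 34°C in oxygenated Krebs' buffer (pH 7.4), then preloaded with 0.1 μM [3H]-DA for 30 min. Superfused at 34°C, 1 ml/min, with buffer containing 10 μM pargyline and 10 μM nomifensine. Two 4-min basal samples taken after 60 min. Test compound (10, 100 or 1000 μM) then perfused per chamber, or 100 μM given after 20 min of 10 μM MEC or vehicle. Compared with vehicle-treated slices by Bonferroni post-hoc test; n = 4–10 rats.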

[8] = test system: nicAchRs in SH-SY5Y cells; assay: 45Ca2+ entry in SH-SY5Y cells; format: cell-based, human
[9] = test system: cats; settings: intravenous; cited from earlier work
[10] = target: T1, DAT; assay: DAT-mediated [3H]-DA uptake in rat striatal synaptosomes; format: biochemical; settings: read-out: IC50, DAT-mediated [3H]-DA uptake
In short: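 Striata from CO2-anaesthetised adult male Sprague-Dawley rats (200–250 g) homogenised in pH 7.4 HEPES uptake buffer (100 μM pargyline, 0.32 M sucrose). Synaptosomes taken as the 16,000 × g pellet after a 1,000 × g spin. Test compound (final 1 mM – 0.1 nM; DMSO ≤1.0%) preincubated 10 min at 37°C. [3H]-DA (15–30 nM final) uptake for 5 min at 37°C, stopped on ice, GF/C filtration, scintillation counting. Non-specific uptake defined with 10 μM GBR-12909.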

[11] = test system: α4β2- and α7-nicAchRs; settings: α7 vs α4β2, based on comparison of Ki's
[12] = target: α7-nicAchR (Rattus norvegicus, UniProt Q05941); assay: [3H]-MLA competition binding in rat hippocampal membranes; settings: read-out: Ki, [3H]-MLA binding (α7-nicAchR)
[13] = target: T1, DAT; format: in vivo
In short: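 High-speed chronoamperometry with Nafion-coated carbon fibre microelectrodes in the dorsal striatum of isoflurane-anaesthetised rats. Clearance of locally applied exogenous DA used to gauge DAT function, and test compound also applied locally in the striatum.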

[14] = DPPH free radical scavenging assay; settings: read-out: EC50, DPPH free radical scavenging; DPPH 300 μM, 5 minutes
[15] = target: α7-nicAchR; settings: read-out: Ki α7-nicAchR, cited from earlier work
[16] = target: α4β2-nicAchR; settings: read-out: Ki α4β2-nicAchR, cited from earlier work
[17] = test system: α4β2- and α7-nicAchRs; settings: previously reported, ref Littleton et al. (2005) [15], cited from earlier work
[18] = target: T1, DAT; settings: cited from earlier work
[19] = test system: rat striatal slices preloaded with [3H]-DA; settings: cited from earlier work

For CN1CCCC2C(c3ccccc3)C(C3=NCCCC3)C(c3ccccc3)CC21 (stereo not drawn) [Lobinaline, lobinaline], the Ki [1] is listed as 16.2 µM, the minimal lethal dose ([2]; subcutaneous administration in mice) is listed as 800 mg/kg and the hydrogen bond acceptors [3] is listed as 2. For the same molecule, the hydrogen bond donors [3] was 0, the molar fractivity [3] was 82.47 and the “Effect on blood pressure” value [4] was “lower blood pressure”. The Effect on respiration [4] was “unaffected”, the Ki [5] was 2.54 µM and the Ki [6] was 1.07 µM. The “Fractional [3H] release vs vehicle” value ([7]; 10 μM) was “not significantly increased”, the “Fractional [3H] release vs vehicle after MEC pretreatment” value ([7]; 100 μM after 10 μM MEC pretreatment for 20 minutes) was “not significantly different; also recorded: no significant difference” and the “Fractional [3H] release, greater than vehicle” value ([7]; 100 μM, 8 minutes after treatment, MEC experiment set) was 160%. The “Maximum fractional [3H] release, greater than vehicle treated” value ([7]; 100 μM, maximum 12 minutes post-treatment, concentration-response studies) was 186%, the “Maximum fractional [3H] release, greater than vehicle treated controls” value ([7]; 100 μM, maximum 16 minutes after treatment, MEC experiment set) was 262% and the “Maximum fractional [3H] release, greater than vehicle treated” value ([7]; 1000 μM, maximum 8 minutes post-treatment) was 494%. The “45Ca2+ entry, increase above basal” value ([8]; 1 mM) was 41.6%, the “45Ca2+ entry, increase above basal” value ([8]; 1 mM concomitantly with NIC 10 μM) was 115.7% and the “Effect of MEC on compound-induced 45Ca2+ entry” value ([8]; 1 mM with MEC 1 μM) was “completely abolished”. For the same molecule, the “Effect on blood pressure” value [9] was “lower blood pressure”, the Effect on respiration [9] was “unaffected” and the IC50 [10] was 12 µM. The “NicAchR Selectivity (-fold difference)” value [11] was 63 -fold, the Ki [12] was 67.5 µM and the “Time after ejection at which effects on DA clearance are no longer significant” value ([13]; local application in striatum) was 3 to 5 min. The “Direct effect on electrochemical DA signal when locally applied alone” value ([13]; locally applied from a micropipette, n = 10, data not shown) was “no direct effects” and the EC50 [14] was 18 µM.

In the case of CNC1(C)C2CCC(C2)C1(C)C (stereo not drawn) [MEC, mecamylamine (MEC) hydrochloride], the “Effect on 45Ca2+ entry” value ([8]; 1 μM alone) is reported as “unaffected; also recorded: did not affect”.

In the case of c1cncc([C@@H]2CCCCN2)c1 [anabasine], the Ki [15] is listed as 0.058 µM, the Ki [16] is listed as 0.065 µM and the DDR value [17] is listed as 4.16.

For CN1CCC[C@H]1c1cccnc1 [Nicotine, (−)-nicotine], the Ki ([15]; ref Rueter et al. (2006)) is given as 1.45 µM, the Ki ([16]; ref Rueter et al. (2006)) is given as 0.00096 µM and the “Activity at the DAT” value ([18]; rat striatal synaptosomes) is given as “inactive”. For the same molecule, the “45Ca2+ entry, increase above basal” value ([8]; 10 μM, LCaq experiments (Fig. 1A)) was 374.4%, the “45Ca2+ entry, increase above basal” value ([8]; 10 μM, lobinaline experiments (Fig. 6A)) was 196.6% and the DDR value [17] was 13.00 ^6. The DDR value ([17]; listed as nicotine) was 13.00 and the “NicAchR Selectivity (-fold difference)” value [11] was 1508 -fold.

For CN1[C@@H](CC(=O)c2ccccc2)CCC[C@H]1C[C@H](O)c1ccccc1 [Lobeline, (−)-lobeline hydrochloride], the Ki ([15]; ref Hojahmat et al. (2010)) is listed as 6.26 µM, the Ki ([16]; ref Hojahmat et al. (2010)) is listed as 0.004 µM and the minimal lethal dose ([2]; mouse, in vivo, sc) is listed as 300 mg/kg. The IC50 ([18]; read-out: IC50, DAT inhibition) was 28.2 to 80 µM, the “MEC sensitivity of evoked fractional [3H] release” value [19] was “MEC-insensitive” and the DDR value [17] was 6.27 ^6. For the same molecule, the DDR value ([17]; listed as lobeline) was 6.27, the “NicAchR Selectivity (-fold difference)” value [11] was 1565 -fold and the EC50 [14] was 229 µM.

For O=c1c(O)c(-c2ccc(O)c(O)c2)oc2cc(O)cc(O)c12 [Quercetin], the EC50 [14] was 11.2 µM.
